Measured values reported in ChEMBL document CHEMBL1212801, “Inhibitor resistance in the KPC-2 beta-lactamase, a preeminent property of this class A beta-lactamase” (Antimicrob Agents Chemother, 2010).
Converted amounts (≈) assume the structure as drawn. The source made the active and inactive calls. No cut-off for these calls is given here.

Assays:
[1] = system: Escherichia coli str. K-12 substr. DH10B; assay: (§1) Activity at Escherichia coli DH10B beta-lactamase KPC-2 by diode array spectrophotometry
[2] = as §1; parameters: species or system Escherichia coli str. K-12 substr. DH10B
Escherichia coli [3] = assay: Antimicrobial activity against Escherichia coli DH10B harboring beta lactamase KPC-2 by CLSI method; settings: K-12 DH10B
[4] = system: Escherichia coli str. K-12 substr. DH10B; assay: Ratio of Kcat to Km for Escherichia coli DH10B beta-lactamase KPC-2
In short: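 Steady-state assay on a diode array spectrophotometer with 10 nM purified KPC-2 and substrates at 5–200 μM, in 10 mM PBS pH 7.4 at room temperature. Spontaneous imipenem hydrolysis was subtracted. Vmax and Km came from a nonlinear least-squares Michaelis-Menten fit.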

Escherichia coli [5] = assay: Antimicrobial activity against Escherichia coli DH10B by CLSI method; settings: K-12 DH10B
Klebsiella pneumoniae = assay: Antimicrobial activity against Klebsiella pneumoniae 1534 harboring beta lactamase KPC-2 by CLSI method; type: functional
In short: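 […] agar dilution MICs per CLSI, using a Steers replicator spotting 10^4 CFU per spot. For clavulanic acid and sulbactam, ampicillin was fixed at 50 mg/liter while inhibitor was increased. Piperacillin-tazobactam was tested at 8:1. Test inhibitors were held at 4 mg/liter while piperacillin, imipenem or cefotaxime was increased.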

[6] = system: Escherichia coli str. K-12 substr. DH10B; assay: Inhibition of Escherichia coli DH10B beta-lactamase KPC-2 assessed as residual activity at 25 to 200 uM after 24 hrs by diode array spectrophotometry
[7] = system: Escherichia coli str. K-12 substr. DH10B; assay: Ratio of Kcat to Kinact for Escherichia coli DH10B beta-lactamase KPC-2
[8] = system: Escherichia coli str. K-12 substr. DH10B; assay: Ratio of Kinact to Km for Escherichia coli DH10B beta-lactamase KPC-2
[9] = system: Escherichia coli str. K-12 substr. DH10B; assay: Km for Escherichia coli DH10B beta-lactamase KPC-2
[10] = system: Escherichia coli str. K-12 substr. DH10B; assay: Inhibition of Escherichia coli DH10B beta-lactamase KPC-2 assessed as residual activity at 25 to 200 uM after 24 hrs by diode array spectrophotometry; values are per cent of control
[11] = system: Escherichia coli str. K-12 substr. DH10B; assay: Inhibition of Escherichia coli DH10B beta-lactamase KPC-2 at 0.025 mM by UVD spectroscopy
[12] = system: Escherichia coli str. K-12 substr. DH10B; assay: Inhibition of Escherichia coli DH10B beta-lactamase KPC-2 assessed as residual activity at 25 to 200 uM after 72 hrs by diode array spectrophotometry

| Structure (SMILES) | kcat [1] [s⁻¹] | Ki [2] [µM] | MIC (Escherichia coli [3]) [µg/mL] | kcat/Km [4] [µM/s] | MIC (Escherichia coli [5]) [µg/mL] | MIC (Klebsiella pneumoniae) [µg/mL] | kcat/kinact [7] | kinact/Km [8] [M⁻¹ s⁻¹] | Km [9] [µM] | further results |
| --- | --- | --- | --- | --- | --- | --- | --- | --- | --- | --- |
| CCN1CCN(C(=O)N[C@@H](C(=O)N[C@@H]2C(=O)N3[C@@H]2SC(C)(C)[C@@H]3C(=O)O)c2ccccc2)C(=O)C1=O [PIPERACILLIN] | 17 | 16 | 1020 (≈ 1980 µM) | 1.1 | 2 (≈ 3.86 µM) | 1020 (≈ 1980 µM) | – | – | – | – |
| O=C(Cc1cccs1)N[C@@H]1C(=O)N2C(C(=O)O)=C(/C=C/c3ccc([N+](=O)[O-])cc3[N+](=O)[O-])CS[C@H]12 [NITROCEFIN] | 30 | 5 | – | 6.4 | – | – | – | – | – | – |
| CO/N=C(\C(=O)N[C@@H]1C(=O)N2C(C(=O)O)=C(COC(C)=O)CS[C@H]12)c1csc(N)n1 [CEFOTAXIME] | 78 | 120 | 8 (≈ 17.6 µM) | 0.6 | 0.06 (≈ 0.132 µM) | 16 (≈ 35.1 µM) | – | – | – | – |
| C[C@]1(Cn2ccnn2)[C@H](C(=O)O)N2C(=O)C[C@H]2S1(=O)=O | – | – | – | – | – | – | 500 | 2500 | 78.5 | Activity [6]: 50% |
| CC1(C)[C@H](C(=O)O)N2C(=O)C[C@H]2S1(=O)=O | – | – | – | – | – | – | 1000 | 1200 | 135 | Activity [6]: 50% |
| O=C(O)C1=CSC2/C(=C\c3cc4n(n3)CSC4)C(=O)N12 (stereo not given) | – | – | – | – | – | – | 250 | 180000 | 0.06 | residual activity [10]: 20%; inhibition [11]: Active |
| O=C(O)[C@H]1/C(=C/CO)O[C@@H]2CC(=O)N21 | – | – | – | – | – | – | 2500 | 3600 | 8.4 | Activity [12]: 5% |
| CC1(C)S[C@@H]2[C@H](NC(=O)[C@H](N)c3ccccc3)C(=O)N2[C@H]1C(=O)O [AMPICILLIN] | – | – | 4100 (≈ 11700 µM) | – | 1 (≈ 2.86 µM) | 8190 (≈ 23400 µM) | – | – | – | – |
| C[C@@H](O)[C@H]1C(=O)N2C(C(=O)O)=C(SCCNC=N)C[C@H]12 [IMIPENEM ANHYDROUS] | 19 | 19 | 8 (≈ 26.7 µM) | 1 | – | 8 (≈ 26.7 µM) | – | – | – | – |
